# Legend:
# [1] = tested on: Pseudomonas aeruginosa; assay: Antimicrobial activity against Pseudomonas aeruginosa at 16 ug/ml after 24 hrs by agar diffusion technique; assay type: functional; conditions: read-out: DIZ
# Summary of the method: (§1)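 Strains came from a university microbiology department. Inocula were 10⁶ CFU/mL. Mueller-Hinton agar was seeded with culture, poured 3–4 mm thick, and 10 mm cups were bored. Compounds were dissolved in DMF (10 mg/mL stock), diluted, and the solution was placed in the cups. Plates were incubated at 37 °C overnight. Inhibition zone diameter (mm) was read at 24 h.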
# [2] = tested on: Klebsiella pneumoniae; assay: Antimicrobial activity against Klebsiella pneumoniae at 4 ug/ml after 24 hrs by agar diffusion technique; assay type: functional; conditions: read-out: DIZ; summary of the method: as §1
# [3] = tested on: Pseudomonas aeruginosa; assay: Antimicrobial activity against Pseudomonas aeruginosa at 128 ug/ml after 24 hrs by agar diffusion technique; assay type: functional; conditions: read-out: DIZ; summary of the method: as §1
# [4] = tested on: Pseudomonas aeruginosa; assay: Antimicrobial activity against Pseudomonas aeruginosa after 24 hrs by agar diffusion technique; assay type: functional; conditions: for MIC: Pseudomonas aeruginosa, 24 h
# Summary of the method: (§2)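 Agar cup diffusion on Mueller-Hinton agar seeded from 10⁶ CFU/mL suspensions, with 10 mm cups in a 3–4 mm layer. Compounds were in DMF (10 mg/mL stock) at several concentrations. Plates were incubated at 37 °C and zones measured after 24 h. MIC was taken as the intercept of the plot of log concentration against inhibition zone diameter.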
# [5] = tested on: Klebsiella pneumoniae; assay: Antimicrobial activity against Klebsiella pneumoniae after 24 hrs by agar diffusion technique; assay type: functional; conditions: for MIC: Klebsiella pneumoniae, 24 h; summary of the method: as §2
# [6] = Octanol-phosphate buffer partition coefficient, log D at pH 7.4 by spectrophotometry; assay type: physicochemical
# Summary of the method: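 Shake-flask method. A 0.2 mg/mL stock was diluted into pH 7.4 phosphate buffer and mixed with an equal volume of n-octanol, phases mutually presaturated and protected from light. Samples were vortexed 3 min, then shaken 5 h at 25 °C. Both phases were assayed by UV at 270–280 nm. D is the molar concentration ratio, octanol to aqueous.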
# [7] = tested on: Escherichia coli; assay: Antimicrobial activity against Escherichia coli at 512 ug/ml after 24 hrs by agar diffusion technique; assay type: functional; conditions: read-out: DIZ; summary of the method: as §1
# [8] = tested on: Klebsiella pneumoniae; assay: Antimicrobial activity against Klebsiella pneumoniae at 16 ug/ml after 24 hrs by agar diffusion technique; assay type: functional; conditions: read-out: DIZ; summary of the method: as §1
# [9] = tested on: Klebsiella pneumoniae; assay: Antimicrobial activity against Klebsiella pneumoniae at 128 ug/ml after 24 hrs by agar diffusion technique; assay type: functional; conditions: read-out: DIZ; summary of the method: as §1
# [10] = tested on: Pseudomonas aeruginosa; assay: Antimicrobial activity against Pseudomonas aeruginosa at 4 ug/ml after 24 hrs by agar diffusion technique; assay type: functional; conditions: read-out: DIZ; summary of the method: as §1
# [11] = tested on: Staphylococcus aureus; assay: Antimicrobial activity against Staphylococcus aureus at 16 ug/ml after 24 hrs by agar diffusion technique; assay type: functional; conditions: read-out: DIZ; summary of the method: as §1
# [12] = tested on: Staphylococcus aureus; assay: Antimicrobial activity against Staphylococcus aureus at 4 ug/ml after 24 hrs by agar diffusion technique; assay type: functional; conditions: read-out: DIZ; summary of the method: as §1
# [13] = tested on: Pseudomonas aeruginosa; assay: Antimicrobial activity against Pseudomonas aeruginosa at 64 ug/ml after 24 hrs by agar diffusion technique; assay type: functional; conditions: read-out: DIZ; summary of the method: as §1
# [14] = tested on: Staphylococcus aureus; assay: Antimicrobial activity against Staphylococcus aureus at 64 ug/ml after 24 hrs by agar diffusion technique; assay type: functional; conditions: read-out: DIZ; summary of the method: as §1
# [15] = tested on: Pseudomonas aeruginosa; assay: Antimicrobial activity against Pseudomonas aeruginosa at 512 ug/ml after 24 hrs by agar diffusion technique; assay type: functional; conditions: read-out: DIZ; summary of the method: as §1
# [16] = tested on: Escherichia coli; assay: Antimicrobial activity against Escherichia coli at 4 ug/ml after 24 hrs by agar diffusion technique; assay type: functional; conditions: read-out: DIZ; summary of the method: as §1
# [17] = tested on: Klebsiella pneumoniae; assay: Antimicrobial activity against Klebsiella pneumoniae at 512 ug/ml after 24 hrs by agar diffusion technique; assay type: functional; conditions: read-out: DIZ; summary of the method: as §1
# [18] = tested on: Escherichia coli; assay: Antimicrobial activity against Escherichia coli after 24 hrs by agar diffusion technique; assay type: functional; conditions: for MIC: Escherichia coli, 24 h; summary of the method: as §2
# [19] = tested on: Escherichia coli; assay: Antimicrobial activity against Escherichia coli at 128 ug/ml after 24 hrs by agar diffusion technique; assay type: functional; conditions: read-out: DIZ; summary of the method: as §1
# [20] = tested on: Staphylococcus aureus; assay: Antimicrobial activity against Staphylococcus aureus at 512 ug/ml after 24 hrs by agar diffusion technique; assay type: functional; conditions: read-out: DIZ; summary of the method: as §1
# [21] = tested on: Staphylococcus aureus; assay: Antimicrobial activity against Staphylococcus aureus after 24 hrs by agar diffusion technique; assay type: functional; conditions: for MIC: Staphylococcus aureus, 24 h; summary of the method: as §2
# [22] = tested on: Escherichia coli; assay: Antimicrobial activity against Escherichia coli at 16 ug/ml after 24 hrs by agar diffusion technique; assay type: functional; conditions: read-out: DIZ; summary of the method: as §1
# [23] = tested on: Escherichia coli; assay: Antimicrobial activity against Escherichia coli at 64 ug/ml after 24 hrs by agar diffusion technique; assay type: functional; conditions: read-out: DIZ; summary of the method: as §1
# [24] = tested on: Staphylococcus aureus; assay: Antimicrobial activity against Staphylococcus aureus at 128 ug/ml after 24 hrs by agar diffusion technique; assay type: functional; conditions: read-out: DIZ; summary of the method: as §1
# [25] = tested on: Klebsiella pneumoniae; assay: Antimicrobial activity against Klebsiella pneumoniae at 64 ug/ml after 24 hrs by agar diffusion technique; assay type: functional; conditions: read-out: DIZ; summary of the method: as §1
MIC [4],MIC [5],logD [6],Compound,zone of inhibition at 16 µg/mL [1],zone of inhibition at 4 µg/mL [2],zone of inhibition at 128 µg/mL [3],logMIC [4],logMIC [5],zone of inhibition at 512 µg/mL [7],zone of inhibition at 16 µg/mL [8],zone of inhibition at 128 µg/mL [9],zone of inhibition at 4 µg/mL [10],zone of inhibition at 16 µg/mL [11],zone of inhibition at 4 µg/mL [12],zone of inhibition at 64 µg/mL [13],zone of inhibition at 64 µg/mL [14],zone of inhibition at 512 µg/mL [15],zone of inhibition at 4 µg/mL [16],zone of inhibition at 512 µg/mL [17],logMIC [18],further results
> 512 µg/mL,10 µg/mL,0.158,CCn1cc(C(=O)O)c(=O)c2cc(F)c(N3CC[N+](CCO)(CCO)CC3)cc21.[Br-],0 mm,0 mm,0 mm,2.71,1,12 mm,0 mm,5 mm,0 mm,0 mm,0 mm,0 mm,0 mm,0 mm,0 mm,11 mm,0.6,MIC [18]: 4 µg/mL; zone of inhibition at 128 µg/mL [19]: 9 mm; zone of inhibition at 512 µg/mL [20]: 14 mm; logMIC [21]: 2.11; MIC [21]: 128 µg/mL; zone of inhibition at 16 µg/mL [22]: 4 mm; zone of inhibition at 64 µg/mL [23]: 7 mm; zone of inhibition at 128 µg/mL [24]: 0 mm; zone of inhibition at 64 µg/mL [25]: 4 mm
6 µg/mL,128 µg/mL,0.087,CCn1cc(C(=O)O)c(=O)c2cc(F)c(N3CCN(C=O)CC3)cc21 [4-N-FORMYL-1-PIPERAZINYL-NORFLOXACIN],2 mm,0 mm,13 mm,0.78,2.11,13 mm,0 mm,0 mm,0 mm,8 mm,7 mm,7 mm,8 mm,13 mm,2 mm,8 mm,1.04,MIC [18]: 11 µg/mL; zone of inhibition at 128 µg/mL [19]: 4 mm; zone of inhibition at 512 µg/mL [20]: 12 mm; logMIC [21]: 0; MIC [21]: < 1 µg/mL; zone of inhibition at 16 µg/mL [22]: 2 mm; zone of inhibition at 64 µg/mL [23]: 2 mm; zone of inhibition at 128 µg/mL [24]: 15 mm; zone of inhibition at 64 µg/mL [25]: 0 mm

Compound,MIC [4],MIC [5],logD [6],zone of inhibition at 16 µg/mL [1],zone of inhibition at 4 µg/mL [2],zone of inhibition at 128 µg/mL [3],logMIC [4],logMIC [5],zone of inhibition at 512 µg/mL [7],zone of inhibition at 16 µg/mL [8],zone of inhibition at 128 µg/mL [9],zone of inhibition at 4 µg/mL [10],zone of inhibition at 16 µg/mL [11],zone of inhibition at 4 µg/mL [12],zone of inhibition at 64 µg/mL [13],zone of inhibition at 64 µg/mL [14],zone of inhibition at 512 µg/mL [15],zone of inhibition at 4 µg/mL [16],zone of inhibition at 512 µg/mL [17],logMIC [18],further results
CCn1cc(C(=O)O)c(=O)c2cc(F)c(N3CCNCC3)cc21 [NORFLOXACIN],9 µg/mL,8 µg/mL,-0.41,2 mm,0 mm,15 mm,0.95,0,19 mm,0 mm,8 mm,0 mm,0 mm,0 mm,5 mm,0 mm,20 mm,0 mm,12 mm,1.45,MIC [18]: 14 µg/mL; zone of inhibition at 128 µg/mL [19]: 6 mm; zone of inhibition at 512 µg/mL [20]: 20 mm; logMIC [21]: 1.81; MIC [21]: 64 µg/mL; zone of inhibition at 16 µg/mL [22]: 0 mm; zone of inhibition at 64 µg/mL [23]: 4 mm; zone of inhibition at 128 µg/mL [24]: 3 mm; zone of inhibition at 64 µg/mL [25]: 5 mm

# Reference: ChEMBL document CHEMBL1137764, “Design, synthesis, antibacterial activity and physicochemical parameters of novel N-4-piperazinyl derivatives of norfloxacin” (Bioorg Med Chem, 2009)
